Laboratory results as given in ChEMBL document CHEMBL1129637, “Conformationally defined 6-s-trans-retinoic acid analogs. 3. Structure-activity relationships for nuclear receptor binding, transcriptional activity, and cancer chemopreventive activity” (J Med Chem, 1996).
Several values for one entry are separate records, joined by “and”; a condition that tells them apart may be missing. Identical values can stand only once.

What was measured:
Mus musculus [1] = organism: Mus musculus; assay: Antitumor activity in Mouse Skin Papilloma model; type: functional
In short: (§1)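 Carcinogen-induced papillomas on mouse dorsal skin, with test retinoid applied 1 h before TPA. Percent papilloma reduction = (1 − mean tumors in retinoid-treated animals / mean tumors in controls) × 100. ED50 came from probit analysis of a dose-response curve. Estimated standard error is 20% of the mean.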

[2] = biological target: Cellular retinoic acid-binding protein 1 (Gallus gallus) (UniProt P40220); assay: Inhibition of chick skin Cytoplasmic retinoic acid binding protein at 100-fold excess ligand
Mus musculus [3] = organism: Mus musculus; assay: Percentage papilloma reduction (81) at 45.9 nmol dose 1 hr prior to TPA; type: functional; in short: as §1
[4] = biological target: T1, Retinoic acid receptor alpha (Mus musculus) (UniProt P11416); assay: Percent inhibition of [3H]ATRA binding to mouse Retinoic acid receptor RAR alpha; set-up: concentration or dose not given beside the values; settings: concentration not given here
T1 sequence (whole entry): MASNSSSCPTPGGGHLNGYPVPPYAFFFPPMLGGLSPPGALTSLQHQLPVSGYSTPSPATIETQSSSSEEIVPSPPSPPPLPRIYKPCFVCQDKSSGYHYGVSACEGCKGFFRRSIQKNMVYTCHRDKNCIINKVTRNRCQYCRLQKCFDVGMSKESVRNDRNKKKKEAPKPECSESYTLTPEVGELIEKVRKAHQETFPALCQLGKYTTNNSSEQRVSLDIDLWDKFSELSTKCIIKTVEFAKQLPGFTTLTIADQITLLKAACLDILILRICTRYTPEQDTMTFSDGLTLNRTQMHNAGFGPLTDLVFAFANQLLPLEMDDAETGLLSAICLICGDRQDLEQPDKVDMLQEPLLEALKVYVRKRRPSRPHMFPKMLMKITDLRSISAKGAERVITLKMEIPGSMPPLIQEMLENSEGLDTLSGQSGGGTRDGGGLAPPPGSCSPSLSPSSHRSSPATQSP
In short: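 RARα was exposed to 1000 nM test retinoid plus 5 nM [3H]-(all-E)-RA. Displacement was compared with a positive control of 1000 nM unlabeled (all-E)-RA and with a no-retinoid control.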

[5] = biological target: T2, Retinoic acid receptor alpha (Mus musculus, UniProt P11416); assay: Inhibition of [3H]ATRA binding to mouse Retinoic acid receptor RAR alpha
T2 sequence (P11416 whole entry): T1 sequence (whole entry)
In short: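 Radioligand competition assay for RARα, measuring inhibition of [3H]-(all-E)-RA binding by unlabeled retinoid over a dose series to derive IC50.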

[6] = Inhibition of [3H]ATRA binding to Cytoplasmic retinoic acid binding protein (CRABP) type 1
[7] = biological target: T3, Retinoic acid receptor RXR-alpha (Homo sapiens, UniProt P19793); assay: Inhibition of binding to human Retinoic acid receptor RXR DEF domain
T3 sequence (P19793 whole entry): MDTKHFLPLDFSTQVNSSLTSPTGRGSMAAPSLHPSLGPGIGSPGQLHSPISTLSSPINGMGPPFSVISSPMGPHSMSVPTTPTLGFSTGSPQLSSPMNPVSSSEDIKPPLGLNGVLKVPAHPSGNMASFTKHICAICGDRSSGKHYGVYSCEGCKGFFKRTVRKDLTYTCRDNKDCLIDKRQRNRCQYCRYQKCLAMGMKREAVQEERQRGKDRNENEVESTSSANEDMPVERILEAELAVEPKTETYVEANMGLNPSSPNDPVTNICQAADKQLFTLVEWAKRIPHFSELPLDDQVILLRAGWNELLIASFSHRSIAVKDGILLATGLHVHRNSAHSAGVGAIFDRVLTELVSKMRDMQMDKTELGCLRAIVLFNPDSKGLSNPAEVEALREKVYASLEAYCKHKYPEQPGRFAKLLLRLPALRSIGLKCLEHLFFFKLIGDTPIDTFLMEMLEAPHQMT

[8] = biological target: T4, Cellular retinoic acid-binding protein 2 (Mus musculus, UniProt P22935); assay: Inhibition of [3H]ATRA binding to murine Cytoplasmic retinoic acid binding protein (CRABP) type 2
T4 sequence (P22935 whole entry): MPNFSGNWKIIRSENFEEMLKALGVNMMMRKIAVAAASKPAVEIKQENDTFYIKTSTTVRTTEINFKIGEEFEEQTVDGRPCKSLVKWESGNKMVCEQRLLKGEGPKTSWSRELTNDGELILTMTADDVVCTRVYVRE

[9] = biological target: T5, Retinoic acid receptor RXR-alpha (Mus musculus, UniProt P28700); assay: Inhibition of [3H]-(9Z)-RA binding to mouse Retinoic acid receptor RXR alpha
T5 sequence (P28700 whole entry): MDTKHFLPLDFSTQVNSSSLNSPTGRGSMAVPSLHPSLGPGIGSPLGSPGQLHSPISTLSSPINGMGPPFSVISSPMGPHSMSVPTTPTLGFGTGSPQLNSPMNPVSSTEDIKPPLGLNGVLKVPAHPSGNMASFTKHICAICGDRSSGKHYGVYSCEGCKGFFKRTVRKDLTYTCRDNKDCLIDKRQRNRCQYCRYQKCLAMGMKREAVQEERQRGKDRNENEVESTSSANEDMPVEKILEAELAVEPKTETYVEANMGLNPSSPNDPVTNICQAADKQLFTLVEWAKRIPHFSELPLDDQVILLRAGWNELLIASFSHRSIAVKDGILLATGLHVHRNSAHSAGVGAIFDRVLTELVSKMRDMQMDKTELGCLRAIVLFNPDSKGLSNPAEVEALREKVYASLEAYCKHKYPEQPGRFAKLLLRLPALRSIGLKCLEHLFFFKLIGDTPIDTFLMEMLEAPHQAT

[10] = biological target: Cellular retinoic acid-binding protein 1 (Gallus gallus, UniProt P40220); assay: Inhibition of [3H]ATRA binding to chick skin Cytoplasmic retinoic acid binding protein
[11] = biological target: Cellular retinoic acid-binding protein 1 (Mus musculus, UniProt P62965); assay: Inhibition of [3H]ATRA binding to murine Cytoplasmic retinoic acid binding protein (CRABP) type 1
Mus musculus [12] = organism: Mus musculus; assay: Antitumor activity in Mouse Skin Papilloma model * Value determined by Dawson et al; type: functional

Cellular retinoic acid-binding protein 1 (Gallus gallus), sequence (P40220 whole entry): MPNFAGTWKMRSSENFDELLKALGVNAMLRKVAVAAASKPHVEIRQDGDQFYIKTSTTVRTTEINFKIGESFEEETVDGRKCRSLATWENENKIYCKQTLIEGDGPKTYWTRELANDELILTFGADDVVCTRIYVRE
Cellular retinoic acid-binding protein 1 (Gallus gallus, UniProt P40220), sequence (P40220 whole entry): as above
Cellular retinoic acid-binding protein 1 (Mus musculus, UniProt P62965), sequence (P62965 whole entry): as the sequence (P40220 whole entry) above, with I68V, S71G, A86P, Y95H, K97T, I101L counted along it

inhibition [2] [%]	inhibition [4] [%]	IC50 [5] [nM]	IC50 [6] [nM]	Kd [7] [nM]	Kd [8]	IC50 [9] [nM]	IC50 [10] [nM]	Kd [11] [nM]	SMILES	ED50 (Mus musculus [1])	Reduction (Mus musculus [3]) [%]	ED50 (Mus musculus [12]) [nmol]
45	45	> 2000	> 10000	> 200	3 nM and 10 nM	> 2000			C\C(C=C1C=CCCC1)=C/C=C/C(C)=C/C(=O)O			
90	90	55		> 200	13 nM	> 2000	1300	1.2	CC1=C(C)/C(=C/C(C)=C/C=C/C(C)=C/C(=O)O)CCC1	490 nM	32	
100	98					> 2000			CCC1=C(C(C)C)/C(=C/C(C)=C/C=C/C(C)=C/C(=O)O)CCC1	2.5 nM	99	
100	100	8		> 200		> 2000		1	CC1=C(C(C)C)/C(=C/C(C)=C/C=C/C(C)=C/C(=O)O)CCC1	5 nM	95	
43	37	> 1000		33		620		> 200	CC1=C(C(C)C)/C(=C/C(C)=C\C=C\C(C)=C\C(=O)O)CCC1	> 100 nM	30	
50	55	600		> 200	13 nM	> 2000	> 10000	3	CC(=C\C=C\C(C)=C\C(=O)O)/C=C1/C=CCCC1	> 1000 nM	22	

More lines, now with the values behind:

SMILES	inhibition [2] [%]	inhibition [4] [%]	IC50 [5] [nM]	IC50 [6] [nM]	Kd [7] [nM]	Kd [8]	IC50 [9] [nM]	IC50 [10] [nM]	Kd [11] [nM]	ED50 (Mus musculus [1])	Reduction (Mus musculus [3]) [%]	ED50 (Mus musculus [12]) [nmol]
CC1=C(/C=C/C(C)=C/C=C/C(C)=C/C(=O)O)C(C)(C)CCC1 [TRETINOIN]	100	100								3 nM	95	
CC1=C(C)/C(=C/C(C)=C\C=C\C(C)=C\C(=O)O)CCC1	10	10	> 2000		120	> 200 nM	> 2000	> 10000	> 200		50	
CC(=CC(=O)O)/C=C/C=C(C)/C=C/C1=C(C)CCCC1(C)C [ISOTRETINOIN]												64
CC1=C(/C=C/C(C)=C\C=C\C(C)=C\C(=O)O)C(C)(C)CCC1 [ALITRETINOIN]	25	95								2.1 nM	95	
CCC1=C(C(C)C)/C(=C/C(C)=C/C=C/C(C)=CC(=O)O)CCC1										4.7 nmol	81	
CCC1=C(C(C)C)/C(=C/C(C)=C\C=C\C(C)=C\C(=O)O)CCC1	15	42			16	> 200 nM	1000	> 10000	> 200	> 100 nM	43	
